The source made the active and inactive calls. No cut-off for these calls is given here.
How the values were obtained:
[1] = Prodrug activation in mouse H22 cells assessed as increase in fluorescence at 10 uM after 8 hrs by flow cytometric analysis; assay type: cell-based; settings: h22, 8 h
Outline: (§1)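 Cells (10^5 per confocal dish) were seeded in DMEM overnight at 37 °C, 5% CO2. They were pretreated with 5 mM GSH in DMEM, or medium alone, for 2 h, then washed. Compound at 10 μM was added for 8 h. Intracellular fluorescence was read by confocal microscopy (excitation 633 nm) or by flow cytometry under the same conditions.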

[2] = Prodrug activation in mouse H22 cells assessed as increase in fluorescence at 10 uM after 8 hrs by confocal laser scanning microscopic method; assay type: cell-based; settings: h22, 8 h; outline: as §1
H22 [3] = test: Photodynamic antitumor activity against mouse H22 cells implanted in Kunming mouse assessed as increase in necrotic cells in tumour at 2 mg/kg, iv administered at […] post-implantation followed by irradiated with 100 mW/cm2 […] and measured up to 15 days by H and E staining based microscopic method; assay type: functional, organism-based; settings: time 15.0 day
Outline: (§2)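 Mice carried subcutaneous H22 tumours of about 50 mm³ and were randomised into 5 groups of 5. They received saline or compound at 2 mg/kg (100 μL) i.v. on days 1, 4 and 7. Light groups were irradiated at 670 nm, 100 mW/cm², 12 h after each dose. Tumour volume and body weight were recorded daily for 15 days. Tumours were then excised and weighed, fixed in 4% paraformaldehyde, paraffin-embedded and H&E stained. Apoptotic and necrotic areas were scored microscopically.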

A549 [4] = test: Cytotoxicity against human A549 cells assessed as reduction cell viability up to 10 uM after 24 hrs in dark condition by MTT assay; assay type: cell-based; settings: a549, 24 h
Outline: (§3)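 MTT assay. About 6000 cells per well were seeded and left overnight at 37 °C, 5% CO2. Compound was added at a range of concentrations in DMEM (1% DMSO, 0.05% Tween 80) for 24 h in the dark, then the medium was replaced. Irradiated wells received a 670 nm LED at 20 mW·cm⁻² for 2 min (2.4 J·cm⁻²); dark wells were not irradiated. Cells were incubated overnight, then MTT for 4 h, DMSO added, OD read at 490 nm. Three independent experiments, each in sextuplicate. IC50 is the concentration killing 50% of cells.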

HeLa [5] = test: Induction of ROS generation in human HeLa cells at 10 uM incubated for 12 hrs irradiated with 20 mW cm^-2 light in presence of vitamin C by DCFH-DA staining based confocal laser scanning microscopic method; assay type: functional, cell-based
Outline: (§4)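 Cells were seeded in confocal dishes overnight. Pretreatment was GSH 5 mM in DMEM for 2 h, or vitamin C 100 μM for 1 h, before compound at 10 μM for 12 h. DCFH-DA was added for 1 h, then 5 PBS washes and transfer to serum-free, phenol red-free DMEM. Cells were irradiated at 670 nm, 20 mW·cm⁻², for 3 min. Confocal imaging used λex 488 nm for DCF and 633 nm for the photosensitizer.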

H22 [6] = test: Cytotoxicity against mouse H22 cells assessed as reduction cell viability up to 10 uM after 24 hrs in dark condition by MTT assay; assay type: cell-based; settings: h22, 24 h; outline: as §3
HeLa [7] = test: Cytotoxicity against human HeLa cells assessed as reduction cell viability up to 10 uM after 24 hrs in dark condition by MTT assay; assay type: cell-based; outline: as §3
[8] = Prodrug activation in HELF cells assessed as increase in fluorescence at 10 uM after 8 hrs in presence of GSH by flow cytometric analysis; assay type: cell-based; settings: human, primary lung fibroblast; outline: as §1
[9] = Prodrug activation in HELF cells assessed as increase in fluorescence at 10 uM after 8 hrs by flow cytometric analysis; assay type: cell-based; settings: human, primary lung fibroblast; outline: as §1
H22 [10] = test: Photodynamic antitumor activity against mouse H22 cells implanted in Kunming mouse assessed as increase in apoptotic cells in tumour at 2 mg/kg, iv administered at […] post-implantation followed by irradiated with 100 mW/cm2 […] and measured up to 15 days by H and E staining based microscopic method; assay type: functional, organism-based; settings: time 15.0 day; outline: as §2
[11] = Prodrug activation in mouse H22 cells assessed as increase in fluorescence at 10 uM after 8 hrs in presence of GSH by flow cytometric analysis; assay type: cell-based; settings: h22, 8 h; outline: as §1
[12] = Prodrug activation in human A549 cells assessed as increase in fluorescence at 10 uM after 8 hrs by confocal laser scanning microscopic method; assay type: cell-based; settings: a549, 8 h; outline: as §1
HeLa [13] = test: Cytotoxicity against human HeLa cells assessed as reduction cell viability preincubated for 24 hrs in dark condition followed by irradiated with 20 mW cm^-2 light by MTT assay; assay type: functional, cell-based; outline: as §3
[14] = Prodrug activation in human HeLa cells assessed as increase in fluorescence at 10 uM after 8 hrs by confocal laser scanning microscopic method; assay type: cell-based; outline: as §1
A549 [15] = test: Cytotoxicity against human A549 cells assessed as reduction cell viability preincubated for 24 hrs in dark condition followed by irradiated with 20 mW cm^-2 light by MTT assay; assay type: functional, cell-based; outline: as §3
[16] = Prodrug activation in HELF cells assessed as increase in fluorescence at 10 uM after 8 hrs by confocal laser scanning microscopic method; assay type: cell-based; settings: human, primary lung fibroblast; outline: as §1
Primary lung fibroblast = test: Induction of ROS generation in human HELF cells at 10 uM incubated for 12 hrs irradiated with 20 mW cm^-2 light in presence of GSH by DCFH-DA staining based confocal laser scanning microscopic method; assay type: functional, cell-based; outline: as §4
[17] = Prodrug activation in human A549 cells assessed as increase in fluorescence at 10 uM after 8 hrs in presence of GSH by flow cytometric analysis; assay type: cell-based; settings: a549, 8 h; outline: as §1
HeLa [18] = test: Induction of ROS generation in human HeLa cells at 10 uM incubated for 12 hrs irradiated with 20 mW cm^-2 light in presence of GSH by DCFH-DA staining based confocal laser scanning microscopic method; assay type: functional, cell-based; outline: as §4
A549 [19] = test: Induction of ROS generation in human A549 cells at 10 uM incubated for 12 hrs irradiated with 20 mW cm^-2 light in presence of GSH by DCFH-DA staining based confocal laser scanning microscopic method; assay type: functional, cell-based; outline: as §4
H22 [20] = test: Cytotoxicity against mouse H22 cells assessed as reduction cell viability preincubated for 24 hrs in dark condition followed by irradiated with 20 mW cm^-2 light by MTT assay; assay type: functional, cell-based; outline: as §3
H22 [21] = test: Induction of ROS generation in mouse H22 cells at 10 uM incubated for 12 hrs irradiated with 20 mW cm^-2 light in presence of GSH by DCFH-DA staining based confocal laser scanning microscopic method; assay type: functional, cell-based; outline: as §4
[22] = Cytotoxicity against human HELF cells assessed as reduction cell viability up to 10 uM after 24 hrs in dark condition by MTT assay; assay type: cell-based; settings: primary lung fibroblast; outline: as §3
H22 [23] = test: Induction of ROS generation in mouse H22 cells at 10 uM incubated for 12 hrs irradiated with 20 mW cm^-2 light in presence of vitamin C by DCFH-DA staining based confocal laser scanning microscopic method; assay type: functional, cell-based; outline: as §4
H22 [24] = test: Photodynamic antitumor activity against mouse H22 cells implanted in Kunming mouse assessed as reduction in tumour weight at 2 mg/kg, iv administered at […] post-implantation followed by irradiated with 100 mW/cm2 […] and measured up to 15 days; assay type: functional, organism-based; settings: time 15.0 day; outline: as §2
[25] = Prodrug activation in human A549 cells assessed as increase in fluorescence at 10 uM after 8 hrs by flow cytometric analysis; assay type: cell-based; settings: a549, 8 h; outline: as §1
[26] = Prodrug activation in human HeLa cells assessed as increase in fluorescence at 10 uM after 8 hrs in presence of GSH by flow cytometric analysis; assay type: cell-based; outline: as §1

Compound	Drug metabolism [1]	Drug metabolism [2]	Activity (H22 [3])	Activity (A549 [4])	Activity (HeLa [5])	Activity (H22 [6])	Activity (HeLa [7])	Drug metabolism [8]	Drug metabolism [9]	Activity (H22 [10])	Drug metabolism [11]	Drug metabolism [12]	Drug metabolism [14]	Drug metabolism [16]	Activity (Primary lung fibroblast)	Drug metabolism [17]	Activity (HeLa [18])	Activity (A549 [19])	Activity (H22 [21])	Activity [22]	other results
COCCOCCOCCOc1ccc(/C=C/C2=[N+]3C(=C(c4ccc(OCc5cn(CCSSCCn6cc(COc7ccc(C8=C9C(C)=CC(/C=C/c%10ccc(N(C)C)cc%10)=[N+]9[B-](F)(F)n9c(/C=C/c%10ccc(N(C)C)cc%10)cc(C)c98)cc7)nn6)nn5)cc4)c4c(C)c(I)c(/C=C/c5ccc(OCCOCCOCCOC)cc5)n4[B-]3(F)F)C(C)=C2I)cc1	Metabolite_Detected	Metabolite_Detected	Active	Non-Toxic	inactive	Non-Toxic	Non-Toxic	Metabolite_Detected	Metabolite_Notdetected	Active	Metabolite_Detected	Metabolite_Detected	Metabolite_Detected	Metabolite_Notdetected	Active	Metabolite_Detected	Active	Active	Active	Non-Toxic	IC50 (HeLa [13]; light or radiation study): 670 nM; IC50 (A549 [15]; A549, light or radiation study): 440 nM; IC50 (H22 [20]; H22, light or radiation study): 480 nM; Activity (H22 [23]): inactive; Activity (H22 [24]): Active; Drug metabolism [25]: Metabolite_Detected; Drug metabolism [26]: Metabolite_Detected
COCCOCCOCCOc1ccc(/C=C/C2=[N+]3C(=C(c4ccc(OCc5cn(CCCCCCn6cc(COc7ccc(C8=C9C(C)=CC(/C=C/c%10ccc(N(C)C)cc%10)=[N+]9[B-](F)(F)n9c(/C=C/c%10ccc(N(C)C)cc%10)cc(C)c98)cc7)nn6)nn5)cc4)c4c(C)c(I)c(/C=C/c5ccc(OCCOCCOCCOC)cc5)n4[B-]3(F)F)C(C)=C2I)cc1	Metabolite_Notdetected	Metabolite_Notdetected	Active	Non-Toxic	inactive	Non-Toxic	Non-Toxic	Metabolite_Notdetected	Metabolite_Notdetected	Active	Metabolite_Notdetected	Metabolite_Notdetected	Metabolite_Notdetected	Metabolite_Notdetected	inactive	Metabolite_Notdetected	inactive	inactive	inactive	Non-Toxic	Activity (HeLa [13]): inactive; Activity (A549 [15]): inactive; Activity (H22 [20]): inactive; Activity (H22 [23]): inactive; Activity (H22 [24]): Active; Drug metabolism [25]: Metabolite_Notdetected; Drug metabolism [26]: Metabolite_Notdetected

Reference: ChEMBL document CHEMBL4680231, “A glutathione-responsive photosensitizer with fluorescence resonance energy transfer characteristics for imaging-guided targeting photodynamic therapy” (Eur J Med Chem, 2020)
